The inhibition in vivo is the percentage by which the read-out fell short of the control.

The text below walks through data of ChEMBL document CHEMBL1275301, “Antihypertensive activity of newer 1,4-dihydro-5-pyrimidine carboxamides: synthesis and pharmacological evaluation” (2010).

Calls of active or inactive are those of the source. No cut-off for these calls is given here.

The test system of experiment [1] is Rattus norvegicus. Kind of experiment: Antihypertensive activity against DOCA-salt induced hypertension in albino rat assessed as reduction in systolic blood pressure at 10 mg/kg, po after 180 mins by tail-cuff method. It counts as functional. The note with it: Artery, 3 h. In short, it runs like this:
(§1)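 Rats given DOCA 20 mg/kg s.c. twice weekly in olive oil for 4 weeks, with 1% w/v NaCl as drinking water, reaching systolic 160–180 mm Hg. Rats were trained in restrainer and tail-cuff sessions. Compounds in 0.5% CMC were dosed at 10 mg/kg by oral feeding needle, with vehicle and nifedipine groups. BP was read before dosing and after, with the tail warmed at 37 °C for 2–5 min. Each compound was run three times in one week and readings averaged.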

Experiment [2] relates to Rattus norvegicus. As to the kind of experiment: Antihypertensive activity against DOCA-salt induced hypertension in albino rat assessed as reduction in systolic blood pressure at 10 mg/kg, po up to 360 mins by tail-cuff method. It counts as functional, organism-based. Also noted: dose 10 mg/kg. The note with it: Artery. In short, it runs like this:
as §1

For experiment [3], the system named is Rattus norvegicus. As to the kind of experiment: Antihypertensive activity against DOCA-salt induced hypertension in albino rat assessed as reduction in systolic blood pressure at 10 mg/kg, po after 720 mins by tail-cuff method. Particulars: Artery, 12 h. It counts as functional. The procedure, abridged:
as §1

The test system of experiment [4] is Rattus norvegicus. As to the kind of experiment: Antihypertensive activity against DOCA-salt induced hypertension in albino rat assessed as reduction in systolic blood pressure at 10 mg/kg, po after 60 mins by tail-cuff method. It counts as functional. The note with it: Artery, 1 h. The procedure, abridged: as §1
Experiment [5] relates to Rattus norvegicus. As to the kind of experiment: Antihypertensive activity against DOCA-salt induced hypertension in albino rat assessed as reduction in systolic blood pressure at 10 mg/kg, po after 30 mins by tail-cuff method. The note with it: Artery, 0.5 h. It counts as functional. The procedure, abridged: as §1
Experiment [6] relates to Rattus norvegicus. As to the kind of experiment: Antihypertensive activity against DOCA-salt induced hypertension in albino rat assessed as reduction in systolic blood pressure at 10 mg/kg, po after 360 mins by tail-cuff method. The experiment is classed as functional. Particulars: Artery, 6 h. In short, it runs like this: as §1
Experiment [7] relates to Rattus norvegicus. Kind of experiment: Antihypertensive activity against DOCA-salt induced hypertension in albino rat assessed as reduction in systolic blood pressure at 10 mg/kg, po after 120 mins by tail-cuff method. The note with it: Artery, 2 h. The experiment is classed as functional. In short, it runs like this:
as §1

Experiment [8] deals with Rattus norvegicus. As to the kind of experiment: Antihypertensive activity against DOCA-salt induced hypertension in albino rat assessed as reduction in systolic blood pressure at 10 mg/kg, po after 15 mins by tail-cuff method. The experiment is classed as functional. The note with it: Artery, 0.25 h. In short, it runs like this: as §1
The test system of experiment [9] is Rattus norvegicus. Kind of experiment: Antihypertensive activity against DOCA-salt induced hypertension in albino rat assessed as reduction in systolic blood pressure at 10 mg/kg, po after 900 mins by tail-cuff method. The experiment is classed as functional. Particulars: Artery, 15 h. In short, it runs like this:
as §1

In experiment [10] the test system is Rattus norvegicus. As to the kind of experiment: Antihypertensive activity against DOCA-salt induced hypertension in albino rat assessed as reduction in systolic blood pressure at 10 mg/kg, po after 600 mins by tail-cuff method. It counts as functional. The note with it: Artery, 10 h. The procedure, abridged: as §1
The subject of experiment [11] is Rattus norvegicus. As to the kind of experiment: Antihypertensive activity against DOCA-salt induced hypertension in albino rat assessed as reduction in systolic blood pressure at 10 mg/kg, po after 300 mins by tail-cuff method. The note with it: Artery, 5 h. It counts as functional. The procedure, abridged:
as §1

Experiment [12] relates to Rattus norvegicus. Kind of experiment: Antihypertensive activity against DOCA-salt induced hypertension in albino rat assessed as reduction in systolic blood pressure at 10 mg/kg, po after 240 mins by tail-cuff method. It counts as functional. The note with it: Artery, 4 h. The procedure, abridged: as §1

In the case of `COc1ccc(C2N=C(SCc3ccc(Cl)cc3)NC(C)=C2C(=O)Nc2ccc(F)cc2)cc1OC` (centres undefined), the inhibition in vivo at 10 mg/kg was determined as 20.1% in the experiment with Rattus norvegicus [1]; 22.2% in the experiment with Rattus norvegicus [3]; 10.3% in the experiment with Rattus norvegicus [4]; 5.7% in the experiment with Rattus norvegicus [5]; 37.1% with Rattus norvegicus [6]; 15.5% in the experiment with Rattus norvegicus [7]. Besides, the inhibition in vivo at 10 mg/kg in the experiment with Rattus norvegicus [8] is 3.1%; in the experiment with Rattus norvegicus [9] it was 20%; in the experiment with Rattus norvegicus [10] it was 26.7%; in the experiment on Rattus norvegicus [11], 31.3%; in the experiment with Rattus norvegicus [12], 24.1%. The outcome in the experiment on Rattus norvegicus [2] was Active.

With `COc1ccc(C2N=C(SCc3ccccc3Cl)NC(C)=C2C(=O)Nc2ccc(F)cc2)cc1OC` (centres undefined), the inhibition in vivo at 10 mg/kg in the experiment on Rattus norvegicus [1] is 25.3%; with Rattus norvegicus [3], 23.2%; with Rattus norvegicus [4], 11.8%; with Rattus norvegicus [5], 6.2%; in the experiment with Rattus norvegicus [6] it was 39.2%; with Rattus norvegicus [7] it was 17%. The inhibition in vivo at 10 mg/kg in the experiment with Rattus norvegicus [8] came out at 2.6%; in the experiment on Rattus norvegicus [9] it was 21%; in the experiment with Rattus norvegicus [10], 30.3%; in the experiment with Rattus norvegicus [11], 35.9%; with Rattus norvegicus [12], 30.3%. The outcome in the experiment with Rattus norvegicus [2] was Active.

For the molecule `COc1ccc(C2N=C(SCc3ccccc3Cl)NC(C)=C2C(=O)Nc2ccc(Br)cc2)cc1` (centres undefined), the inhibition in vivo at 10 mg/kg in the experiment with Rattus norvegicus [1] stood at 11.3%; with Rattus norvegicus [3], 10.8%; in the experiment on Rattus norvegicus [4] it was 6.7%; in the experiment with Rattus norvegicus [5], 4.6%; in the experiment on Rattus norvegicus [6] it was 20.6%; with Rattus norvegicus [7], 8.2%. Moreover, the inhibition in vivo at 10 mg/kg in the experiment on Rattus norvegicus [8] came to 3.1%; in the experiment with Rattus norvegicus [9], 7.2%; in the experiment on Rattus norvegicus [10], 13.3%; in the experiment on Rattus norvegicus [11], 17.9%; with Rattus norvegicus [12] it was 15.4%. Besides, the result in the experiment on Rattus norvegicus [2] was Active.

Turning to `COc1ccc(C2N=C(SCc3ccccc3)NC(C)=C2C(=O)Nc2ccc(Br)cc2)cc1` (centres undefined), the inhibition in vivo at 10 mg/kg with Rattus norvegicus [1] is 10.3%; in the experiment with Rattus norvegicus [3], 7.2%; with Rattus norvegicus [4], 5.6%; in the experiment with Rattus norvegicus [5] it was 2.6%; in the experiment with Rattus norvegicus [6], 18.6%; with Rattus norvegicus [7], 8.2%. The inhibition in vivo at 10 mg/kg was 1% in the experiment with Rattus norvegicus [8]; 5.6% in the experiment on Rattus norvegicus [9]; 11.3% with Rattus norvegicus [10]; 16.4% in the experiment on Rattus norvegicus [11]; 13.3% with Rattus norvegicus [12]. The result in the experiment on Rattus norvegicus [2] was Active.

In the case of `COc1ccc(C2N=C(SCc3ccc(F)cc3)NC(C)=C2C(=O)Nc2ccc(F)cc2)cc1OC` (centres undefined), the inhibition in vivo at 10 mg/kg in the experiment on Rattus norvegicus [1] was determined as 22.2%; in the experiment on Rattus norvegicus [3] it was 17%; with Rattus norvegicus [4], 11.8%; with Rattus norvegicus [5], 6.7%; in the experiment with Rattus norvegicus [6] it was 37.1%; in the experiment with Rattus norvegicus [7] it was 15.5%. Besides, the inhibition in vivo at 10 mg/kg in the experiment on Rattus norvegicus [8] is 3.6%; with Rattus norvegicus [9] it was 15.4%; in the experiment on Rattus norvegicus [10], 21%; with Rattus norvegicus [11] it was 37.9%; in the experiment with Rattus norvegicus [12] it was 28.7%. Also, the result in the experiment on Rattus norvegicus [2] was Active.

As for `CC1=C(C(=O)Nc2ccc([N+](=O)[O-])cc2)C(c2cccc([N+](=O)[O-])c2)N=C(SCc2cccc(Cl)c2)N1` (centres undefined), the inhibition in vivo at 10 mg/kg in the experiment with Rattus norvegicus [1] is 14.9%; with Rattus norvegicus [3] it was 12.9%; with Rattus norvegicus [4], 8.2%; in the experiment with Rattus norvegicus [5] it was 4.1%; with Rattus norvegicus [6], 21.6%; with Rattus norvegicus [7], 12.4%. Moreover, the inhibition in vivo at 10 mg/kg is 2.6% with Rattus norvegicus [8]; 10.8% with Rattus norvegicus [9]; 19% in the experiment on Rattus norvegicus [10]; 21% with Rattus norvegicus [11]; 17.9% in the experiment on Rattus norvegicus [12]. Besides, the outcome in the experiment with Rattus norvegicus [2] was Active.

Turning to `CC1=C(C(=O)Nc2ccc([N+](=O)[O-])cc2)C(c2cccc([N+](=O)[O-])c2)N=C(SCc2ccccc2)N1` (centres undefined), the inhibition in vivo at 10 mg/kg in the experiment on Rattus norvegicus [1] came out at 16.5%; in the experiment with Rattus norvegicus [3] it was 17.5%; in the experiment with Rattus norvegicus [4], 7.7%; with Rattus norvegicus [5] it was 4.1%; in the experiment with Rattus norvegicus [6], 32.5%; with Rattus norvegicus [7], 10.3%. The inhibition in vivo at 10 mg/kg in the experiment on Rattus norvegicus [8] stood at 2.6%; with Rattus norvegicus [9] it was 14.9%; in the experiment with Rattus norvegicus [10], 27.2%; in the experiment on Rattus norvegicus [11], 25.6%; with Rattus norvegicus [12], 21%. Also, the outcome in the experiment with Rattus norvegicus [2] was Active.

With `CC1=C(C(=O)Nc2ccc(F)cc2)C(c2ccc([N+](=O)[O-])cc2)N=C(SCc2ccccc2)N1` (centres undefined), the inhibition in vivo at 10 mg/kg with Rattus norvegicus [1] amounted to 23.7%; in the experiment with Rattus norvegicus [3], 27.3%; in the experiment on Rattus norvegicus [4], 12.3%; with Rattus norvegicus [5], 7.2%; in the experiment on Rattus norvegicus [6], 38.7%; in the experiment with Rattus norvegicus [7], 18%. Also, the inhibition in vivo at 10 mg/kg with Rattus norvegicus [8] was found to be 3.1%; in the experiment on Rattus norvegicus [9], 21%; with Rattus norvegicus [10], 32.3%; with Rattus norvegicus [11], 38.5%; in the experiment with Rattus norvegicus [12] it was 32.3%. Also, the outcome in the experiment with Rattus norvegicus [2] was Active.

`CC1=C(C(=O)Nc2ccc(Br)cc2)C(c2ccc(Cl)cc2Cl)N=C(SCc2ccccc2)N1` (centres undefined): the inhibition in vivo at 10 mg/kg was found to be 13.4% in the experiment with Rattus norvegicus [1]; 11.3% with Rattus norvegicus [3]; 6.7% in the experiment on Rattus norvegicus [4]; 3.6% in the experiment with Rattus norvegicus [5]; 24.2% in the experiment on Rattus norvegicus [6]; 10.3% with Rattus norvegicus [7]. For the same molecule, the inhibition in vivo at 10 mg/kg was 1.5% in the experiment on Rattus norvegicus [8]; 8.2% with Rattus norvegicus [9]; 17.4% in the experiment with Rattus norvegicus [10]; 22.1% in the experiment on Rattus norvegicus [11]; 17.4% in the experiment on Rattus norvegicus [12]. The result in the experiment with Rattus norvegicus [2] was Active.

For the molecule `CC1=C(C(=O)Nc2ccc(Br)cc2)C(c2ccc(Cl)cc2Cl)N=C(SCc2ccccc2Cl)N1` (centres undefined), the inhibition in vivo at 10 mg/kg in the experiment with Rattus norvegicus [1] came out at 22.2%; with Rattus norvegicus [3], 20.6%; in the experiment with Rattus norvegicus [4], 11.8%; in the experiment on Rattus norvegicus [5], 5.7%; in the experiment on Rattus norvegicus [6], 38.1%; in the experiment on Rattus norvegicus [7], 16%. In addition, the inhibition in vivo at 10 mg/kg was determined as 3.1% in the experiment on Rattus norvegicus [8]; 16.4% in the experiment on Rattus norvegicus [9]; 24.6% with Rattus norvegicus [10]; 36.4% in the experiment with Rattus norvegicus [11]; 28.7% with Rattus norvegicus [12]. In the experiment on Rattus norvegicus [2], the outcome was Active.

Regarding `CC1=C(C(=O)Nc2ccc([N+](=O)[O-])cc2)C(c2ccc(Br)cc2)N=C(SCc2cccc(Cl)c2)N1` (centres undefined), the inhibition in vivo at 10 mg/kg in the experiment on Rattus norvegicus [1] amounted to 9.3%; in the experiment on Rattus norvegicus [3], 2.6%; with Rattus norvegicus [4], 4.1%; in the experiment with Rattus norvegicus [5] it was 2.6%; in the experiment with Rattus norvegicus [6] it was 7.2%; in the experiment with Rattus norvegicus [7] it was 6.7%. In addition, the inhibition in vivo at 10 mg/kg with Rattus norvegicus [8] amounted to 2.1%; in the experiment on Rattus norvegicus [9], 2.6%; in the experiment on Rattus norvegicus [10] it was 5.1%; in the experiment on Rattus norvegicus [11], 9.2%; in the experiment with Rattus norvegicus [12], 11.8%. Moreover, in the experiment on Rattus norvegicus [2], the result was Active.

Turning to `CC1=C(C(=O)Nc2ccc([N+](=O)[O-])cc2)C(c2ccc(Br)cc2)N=C(SCc2ccc(F)cc2)N1` (centres undefined), the inhibition in vivo at 10 mg/kg in the experiment with Rattus norvegicus [1] was found to be 17.5%; in the experiment with Rattus norvegicus [3], 27.3%; in the experiment with Rattus norvegicus [4], 9.7%; with Rattus norvegicus [5] it was 5.2%; in the experiment with Rattus norvegicus [6], 38.7%; in the experiment on Rattus norvegicus [7], 12.9%. The inhibition in vivo at 10 mg/kg in the experiment on Rattus norvegicus [8] was determined as 2.6%; with Rattus norvegicus [9] it was 22.6%; in the experiment with Rattus norvegicus [10], 32.3%; with Rattus norvegicus [11] it was 34.4%; in the experiment with Rattus norvegicus [12] it was 27.2%. In the experiment with Rattus norvegicus [2], the result was Active.
